Published values of several laboratories.
Lines come from different studies, so protocols differ.
FOLH1: Glutamate carboxypeptidase 2 (FOLH1, Homo sapiens, UniProt Q04609)
CYP1A1: Cytochrome P450 1A1 (CYP1A1, Homo sapiens, UniProt P04798)
Enoyl-[acyl-carrier-protein] reductase [NADPH] FabI: Enoyl-[acyl-carrier-protein] reductase [NADPH] FabI (Staphylococcus aureus, UniProt Q6GI75)

| SMILES | target | assay | setting | Ki |
| --- | --- | --- | --- | --- |
| NCCCC[C@H](NC(=O)[C@@H]1CCCN1C(=O)[C@@H]1CSSC[C@H](NC(=O)CNC(=O)CNC(=O)CN)C(=O)N[C@@H](Cc2ccc(O)cc2)C(=O)N[C@@H](Cc2ccccc2)C(=O)N[C@@H](CCC(N)=O)C(=O)N[C@@H](CC(N)=O)C(=O)N1)C(=O)NCC(N)=O | Vasopressin V1a receptor (AVPR1A, Homo sapiens, UniProt P37288) | ligand displacement, radioligand | cell membranes | 1100 nM |
| O=C(O)CCC(NC(=O)NC(CCCCNC(=O)CCCCCCC(=O)NCCCCC(NC(=O)C(Cc1ccccc1)NC(=O)C(Cc1ccccc1)NC(=O)CN1CCN(CC(=O)O)CCN(CC(=O)O)CCN(CC(=O)O)CC1)C(=O)O)C(=O)O)C(=O)O (stereo not drawn) | FOLH1 | enzyme activity, inhibitor, fluorescence |  | 1.23 nM |
| COc1cc(O)c(CC=C(C)C)c(O)c1C(=O)/C=C/c1ccc(O)cc1 | CYP1A1 | enzyme activity, inhibitor, fluorescence | 15 min, pH 7.4 | 110 nM |
| CC[C@H](C)[C@H](NC(=O)[C@H](CCC(=O)O)NC(=O)[C@H](CC(=O)O)NC(=O)CNC(=O)[C@H](CC(C)C)NC(=O)[C@H](CCCNC(=N)N)NC(=O)[C@H](CCCNC(=N)N)NC(=O)[C@H](CC(C)C)NC(=O)CNC(=O)[C@H](CCC(N)=O)NC(=O)[C@@H](NC(=O)[C@H](CCSC)NC(=O)[C@H](Cc1c[nH]c2ccccc12)NC(=O)[C@@H](NC(=O)[C@H](CCC(=O)O)NC(=O)[C@@H]1CCCN1C(=O)[C@H](CCCNC(=N)N)NC(C)=O)[C@@H](C)CC)[C@@H](C)O)C(=O)N[C@@H](CC(N)=O)C(=O)N[C@@H](C)C(=O)N[C@@H](Cc1ccc(O)cc1)C(=O)N[C@@H](Cc1ccc(O)cc1)C(=O)N[C@@H](C)C(=O)N[C@@H](CCCNC(=N)N)C(N)=O | Apoptosis regulator Bcl-2 (BCL2, Homo sapiens, UniProt P10415) | ligand displacement, FP |  | ~2900 nM |
| CCc1cc(O)c(Oc2ccc(C(N)=O)cc2F)cc1F | Enoyl-[acyl-carrier-protein] reductase [NADPH] FabI | enzyme activity, inhibitor |  | 0.08 nM |
| C#Cc1ccc2c(=O)cc(-c3ccccc3)oc2c1 | CYP1A1 | enzyme activity, inhibitor, fluorescence | 6 min, pH 7.6 | 24 nM |
| CC[C@H](NC(=O)[C@H](CS(=O)(=O)CC1CC1)N[C@@H](c1ccc(F)cc1)C(F)(F)F)C(=O)C(=O)NC1CC1 | Cathepsin S (Ctss, Mus musculus, UniProt O70370) | enzyme activity, inhibitor |  | 0.04 nM |
| O=c1cc(-c2ccccc2)oc2c1ccc1ccccc12 | CYP1A1 | enzyme activity, inhibitor, fluorescence | 6 min, pH 7.6 | 43 nM |
| CCc1cc(O)c(Oc2cccnc2F)cc1F | Enoyl-[acyl-carrier-protein] reductase [NADPH] FabI | enzyme activity, inhibitor |  | 0.35 nM |
| CC[C@H](C)[C@H](NC(=O)[C@H](CCC(=O)O)NC(=O)[C@H](CC(=O)O)NC(=O)CNC(=O)[C@H](CC(C)C)NC(=O)[C@H](CCCNC(=N)N)NC(=O)[C@H](CCC(N)=O)NC(=O)[C@H](CC(C)C)NC(=O)[C@H](CO)NC(=O)[C@H](CCC(N)=O)NC(=O)[C@@H](NC(=O)[C@H](CC(C)C)NC(=O)[C@H](Cc1c[nH]c2ccccc12)NC(=O)[C@@H](NC(=O)[C@H](CCC(=O)O)NC(=O)[C@@H]1CCCN1C(=O)[C@H](CCCNC(=N)N)NC(C)=O)[C@@H](C)CC)[C@@H](C)O)C(=O)N[C@@H](CC(N)=O)C(=O)N[C@@H](C)C(=O)N[C@@H](Cc1ccc(O)cc1)C(=O)N[C@@H](Cc1ccc(O)cc1)C(=O)N[C@@H](C)C(=O)N[C@@H](CCCNC(=N)N)C(N)=O | Bcl-2-like protein 2 (BCL2L2, Homo sapiens, UniProt Q92843) | ligand displacement, FP |  | 360 nM |
| COc1cc(O)c(CC=C(C)C)c2c1C(=O)CC(c1ccc(O)cc1)O2 (stereo not drawn) | CYP1A1 | enzyme activity, inhibitor, fluorescence | 15 min, pH 7.4 | 1600 nM |
| O=C(O)CCC(NC(=O)NC(CCCCNC(=O)CCCCCCC(=O)NC(CCCCNC(=O)CN1CCN(CC(=O)O)CCN(CC(=O)O)CCN(CC(=O)O)CC1)C(=O)OCc1ccccc1)C(=O)O)C(=O)O.[Ga+3] (stereo not drawn) | FOLH1 | enzyme activity, inhibitor, fluorescence |  | 29 nM |
